Data set [1] concerns Caco-2. Briefly: Induction of nitrite release in human Caco2 cells at 200 uM after 24 hrs by Griess assay. In kind it is functional, cell-based. The method, boiled down: (§1)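 Compounds incubated 24 h with Caco-2 monolayers at 200 or 10 μM (n = 3). Supernatant nitrite read by Griess reaction (sulfanilamide 2% plus N-1-naphthylethylenediamine) at 4 °C, 45 min shaking, A540; nitrate measured after VCl3 reduction. Quantified against sodium nitrite/nitrate standards 3−200 μM; NOx = nitrite + nitrate.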
In general terms: The Griess reaction detects nitrite, a stable product of nitric oxide.

Data set [2] concerns HT-1080. The data set is described as follows: Induction of apoptosis in human HT1080 cells assessed as increase in apoptotic cell population at 10 uM after 24 hrs by Annexin V FITC staining based flow cytometry. To be noted: ht-1080, 24 h. The method in brief:
(§2)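 Cells at 80% confluence in T25 flasks treated 24 h serum-free with compound (10 μM); vehicle-only controls. Cells washed in Hepes pH 7.4/NaCl/CaCl2 binding buffer, double-stained with Annexin V-FITC and propidium iodide 15 min at room temperature in dark, read by flow cytometry within 5 min; expressed as % of control fluorescence.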
(Flow cytometry measures light scatter and fluorescence of single cells or particles in a stream.)

Data set [3] has as its system HT-1080. The data set is described as follows: Inhibition of PMA-stimulated MMP-9 secretion in human HT1080 cells at 100 uM after 24 hrs by gelatin zymography. In kind it is functional. The method, boiled down:
(§3)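 HT1080 at ~75% confluence switched to serum-free medium, pretreated 3 h with compound (100 μM; DMSO ≤0.1%), then PMA 10 μM for 24 h at 37 °C. Cleared supernatants loaded at equal protein on 2% gelatin SDS-PAGE, Triton washed, developed 48 h at 37 °C in Tris pH 7.5/CaCl2 buffer, Coomassie stained; gelatinolytic bands quantified by densitometry relative to stimulated control.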

Data set [4] relates to Caco-2. Briefly: Induction of nitrate release in human Caco2 cells at 200 uM after 24 hrs by Griess assay. In kind it is functional, cell-based. The method in brief:
as §1

The nature of data set [5]: Cytotoxicity against human Caco2 cells assessed as cell viability after 24 hrs by MTT assay. In kind it is cell-based. To be noted: Caco-2 cells. The method, boiled down: (§4)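 Cells seeded (Caco-2 8 × 10³/well, HT1080 12 × 10⁴/well), grown to 70% confluence, serum-starved 1 h, then exposed to compound at 0.1−200 μM (eight levels) serum-free for 24 h. MTT 0.5 mg/mL for 3 h at 37 °C, formazan dissolved in DMSO, OD 540 nm; viability as % of untreated. CC50 from sigmoidal fits; three experiments, triplicate wells.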
In general terms: Tetrazolium assays rely on reduction of a dye to a coloured formazan, in cell work by metabolically active cells.

Data set [6] relates to Caco-2. The data set is described as follows: Inhibition of IL1beta/TNFalpha-stimulated MMP-2 secretion in human Caco2 cells at 10 uM after 24 hrs by densitometric analysis. In kind it is functional, cell-based. The method, boiled down:
(§5)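 Near-confluent (~75%) Caco-2 switched to serum-free medium, pretreated 30 min with compound (10 μM, DMSO <1%), then TNF-α and IL-1β 10 ng/mL for 24 h at 37 °C. Cleared supernatants normalized by Bradford protein, run on 2% gelatin SDS-PAGE, Triton washed, developed 48 h at 37 °C in Tris pH 7.5/CaCl2 buffer, Coomassie stained; lysis bands quantified by densitometry as % of cytokine-only control.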

The nature of data set [7]: Cytotoxicity against human Caco2 cells assessed as inhibition of cell viability at 200 uM after 24 hrs by MTT assay. In kind it is cell-based. To be noted: Caco-2 cells, read-out: INH. The method in brief:
as §4

In data set [8] the target is Matrix metalloproteinase-9 (Homo sapiens, UniProt P14780). The data set is described as follows: Inhibition of p-aminophenylmercuric acetate stimulated human recombinant MMP-9 using (7-methoxycoumarin-4-yl)-acetyl-pro-Leu-Gly-Leu-(3-(2,4-dinitrophenyl)-L-2,3-diaminopropionyl)-Ala-Arg-NH2 as substrate after 45 mins by fluorogenic assay.
Sequence of Matrix metalloproteinase-9 (P14780 whole entry): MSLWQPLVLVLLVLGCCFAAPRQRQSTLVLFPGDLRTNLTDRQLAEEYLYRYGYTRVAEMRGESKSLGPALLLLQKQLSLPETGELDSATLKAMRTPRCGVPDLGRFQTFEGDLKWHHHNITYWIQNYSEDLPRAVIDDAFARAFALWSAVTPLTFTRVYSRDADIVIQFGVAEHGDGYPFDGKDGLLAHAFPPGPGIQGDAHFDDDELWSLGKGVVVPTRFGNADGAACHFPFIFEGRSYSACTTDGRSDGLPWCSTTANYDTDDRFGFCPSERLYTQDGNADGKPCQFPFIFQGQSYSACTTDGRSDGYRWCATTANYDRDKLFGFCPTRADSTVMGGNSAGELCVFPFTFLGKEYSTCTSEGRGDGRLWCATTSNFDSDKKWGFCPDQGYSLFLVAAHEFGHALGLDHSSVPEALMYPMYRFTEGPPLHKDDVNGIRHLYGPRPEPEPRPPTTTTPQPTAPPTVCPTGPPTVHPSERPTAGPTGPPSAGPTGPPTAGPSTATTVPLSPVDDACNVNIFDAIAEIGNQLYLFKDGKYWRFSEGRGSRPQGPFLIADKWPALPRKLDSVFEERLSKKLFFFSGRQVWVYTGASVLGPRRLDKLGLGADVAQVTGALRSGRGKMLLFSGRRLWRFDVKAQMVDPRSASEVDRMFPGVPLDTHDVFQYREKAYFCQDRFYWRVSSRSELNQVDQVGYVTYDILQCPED
Data set [9] has as its system Caco-2. The data set is described as follows: Induction of apoptosis in human Caco2 cells assessed as increase in apoptotic cell population at 10 uM after 24 hrs by Annexin V FITC staining based flow cytometry. To be noted: caco-2, 24 h. The method in brief: as §2
Data set [10] concerns the target 72 kDa type IV collagenase (Homo sapiens, UniProt P08253). The data set is described as follows: Inhibition of p-aminophenylmercuric acetate stimulated human recombinant MMP-2 using (7-methoxycoumarin-4-yl)-acetyl-pro-Leu-Gly-Leu-(3-(2,4-dinitrophenyl)-L-2,3-diaminopropionyl)-Ala-Arg-NH2 as substrate after 45 mins by fluorogenic assay.
Data set [11] has as its system HT-1080. The data set is described as follows: Inhibition of PMA-stimulated MMP-2 secretion in human HT1080 cells at 100 uM after 24 hrs by gelatin zymography. In kind it is functional, cell-based. The method in brief: as §3
Data set [12] relates to Caco-2. Briefly: Inhibition of PMA-stimulated human Caco2 cells migration through matrigel membrane at 10 uM after 48 hrs by light microscopic analysis. In kind it is functional. The note with it: Caco-2, 48 h. The method in brief: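 Matrigel-coated invasion chamber inserts, 8 μm pore membrane, 0.5 mL of 2 × 10⁵ Caco-2 cells/mL; stimulated with HGF (100 or 500 ng/mL) or PMA (10 μM) with compound (100 nM or 10 μM); 48 h invasion at 37 °C, 5% CO2. Non-invading cells swabbed off, lower-surface cells Diff-Quik stained and counted by light microscopy; normalized to stimulated control; duplicates.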

Data set [13] concerns HT-1080. The data set is described as follows: Induction of apoptosis in human HT1080 cells assessed as increase in necrotic cell population at 10 uM after 24 hrs by Annexin V FITC staining based flow cytometry. To be noted: ht-1080, 24 h. The method, boiled down:
as §2

The nature of data set [14]: Cytotoxicity against human HT1080 cells assessed as cell viability after 24 hrs by MTT assay. In kind it is cell-based. To be noted: HT-1080 cells. The method, boiled down: as §4
The subject of data set [15] is Caco-2. The data set is described as follows: Inhibition of IL1beta/TNFalpha-stimulated MMP-9 secretion in human Caco2 cells at 10 uM after 24 hrs by densitometric analysis. In kind it is functional, cell-based. The method in brief: as §5
Data set [16] concerns Caco-2. The data set is described as follows: Induction of apoptosis in human Caco2 cells assessed as increase in necrotic cell population at 10 uM after 24 hrs by Annexin V FITC staining based flow cytometry. To be noted: caco-2, 24 h. The method, boiled down:
as §2

Each structure is given as a SMILES string. Calls of active or inactive are those of the source. The calls are words filed in the database; no cut-off is given here.

Usually inhibition stands for the percentage by which the read-out fell short of the control. As a reminder, the CC50 is the concentration giving 50% cytotoxicity. As a reminder, the IC50 is the concentration that gives 50% inhibition.

Sequence of 72 kDa type IV collagenase (P08253 whole entry): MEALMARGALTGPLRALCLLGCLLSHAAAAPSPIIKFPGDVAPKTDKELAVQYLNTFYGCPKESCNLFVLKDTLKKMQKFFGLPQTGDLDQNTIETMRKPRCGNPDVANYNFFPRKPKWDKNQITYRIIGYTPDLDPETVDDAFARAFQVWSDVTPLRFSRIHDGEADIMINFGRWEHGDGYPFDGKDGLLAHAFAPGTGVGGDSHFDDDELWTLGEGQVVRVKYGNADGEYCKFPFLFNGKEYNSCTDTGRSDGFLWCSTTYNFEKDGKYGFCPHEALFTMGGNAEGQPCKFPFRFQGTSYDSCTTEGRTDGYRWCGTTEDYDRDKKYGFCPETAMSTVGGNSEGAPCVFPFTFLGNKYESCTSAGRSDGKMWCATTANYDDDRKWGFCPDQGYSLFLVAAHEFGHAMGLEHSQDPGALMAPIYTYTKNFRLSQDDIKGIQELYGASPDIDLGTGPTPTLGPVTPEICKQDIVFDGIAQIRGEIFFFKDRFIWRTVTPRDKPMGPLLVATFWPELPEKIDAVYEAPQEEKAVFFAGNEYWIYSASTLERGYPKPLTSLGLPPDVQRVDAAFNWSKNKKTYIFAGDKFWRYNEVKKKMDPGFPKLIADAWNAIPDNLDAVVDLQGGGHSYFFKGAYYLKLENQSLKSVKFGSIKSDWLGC

As for `O=C1NC(=O)C(c2ccc(Oc3ccccc3)cc2)(N2CCC(CCO[N+](=O)[O-])CC2)C(=O)N1`, the result with Caco-2 [1] and in the data set with Caco-2 [4] was Active. The Activity result in the data set on HT-1080 [2], in the data set with Caco-2 [9], in the data set on HT-1080 [13] and with Caco-2 [16] was “Non-toxic” each time. Also, the inhibition entry with HT-1080 [3], with HT-1080 [11] and in the data set with Caco-2 [15] was “Active” in each case. For the same compound, the CC50 at 24 h in data set [5] was greater than 200000 nM; in [14] it was 78700 nM. Moreover, the inhibition entry in the data set on Caco-2 [6] was “inactive”. Further, in data set [7], the cytotoxicity at 24 h, 200 µM came to 100%. For the same compound, the IC50 in data set [8] came out at 152 nM; in data set [10] it was 158 nM. The compound further returned an inhibition at 10 µM with Caco-2 [12] of 44.5%.

Source of the values: ChEMBL document CHEMBL2062484, “Design of barbiturate-nitrate hybrids that inhibit MMP-9 activity and secretion” (J Med Chem, 2012).
